Test results published in ChEMBL document CHEMBL4028868, “Click-Chemistry-Mediated Synthesis of Selective Melanocortin Receptor 4 Agonists” (J Med Chem, 2017).

Legend:
Type in all cases: functional, cell-based
Melanocortin receptor 3 [1] = target: T1, Melanocortin receptor 3 (Homo sapiens, UniProt P41968); assay: Agonist activity at EYFP-fused human MC3R expressed in HEK293 cells after 16 to 20 hrs by CRE-driven reporter assay
Procedure, shortened: (§1)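 HEK293 monoclonal lines carrying a single receptor/9×CRE-d2EYFP construct, selected with puromycin and FACS-sorted, kept in low-fluorescence DMEM. EYFP imaged with bright-field images, normalized to cell coverage, corrected for unstimulated cells and scaled to α-MSH maximum. Four-parameter fit constrained to minimum 0, at least three independent experiments.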

Melanocortin receptor 5 [2] = target: T2, Melanocortin receptor 5 (Homo sapiens, UniProt P33032); assay: Agonist activity at EYFP-fused human MC5R expressed in HEK293 cells after 16 to 20 hrs by CRE-driven reporter assay relative to alpha-MSH; procedure, shortened: as §1
T2 sequence (P33032 whole entry, the tested form may be a part): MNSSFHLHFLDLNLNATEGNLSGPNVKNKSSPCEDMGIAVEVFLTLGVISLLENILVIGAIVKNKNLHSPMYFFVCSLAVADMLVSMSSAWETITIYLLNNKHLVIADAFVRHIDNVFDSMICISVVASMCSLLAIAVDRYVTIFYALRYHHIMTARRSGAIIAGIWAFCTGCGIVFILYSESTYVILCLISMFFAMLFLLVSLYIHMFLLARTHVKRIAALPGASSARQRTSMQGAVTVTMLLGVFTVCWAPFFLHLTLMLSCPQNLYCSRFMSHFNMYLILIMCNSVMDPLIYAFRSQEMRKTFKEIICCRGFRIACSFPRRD

Melanocortin receptor 4 [3] = target: T3, Melanocortin receptor 4 (Homo sapiens, UniProt P32245); assay: Agonist activity at EYFP-fused human MC4R expressed in HEK293 cells assessed as increase in cAMP accumulation after 30 mins by luminescent enzymatic complementation based assay
T3 sequence (P32245 whole entry, the tested form may be a part): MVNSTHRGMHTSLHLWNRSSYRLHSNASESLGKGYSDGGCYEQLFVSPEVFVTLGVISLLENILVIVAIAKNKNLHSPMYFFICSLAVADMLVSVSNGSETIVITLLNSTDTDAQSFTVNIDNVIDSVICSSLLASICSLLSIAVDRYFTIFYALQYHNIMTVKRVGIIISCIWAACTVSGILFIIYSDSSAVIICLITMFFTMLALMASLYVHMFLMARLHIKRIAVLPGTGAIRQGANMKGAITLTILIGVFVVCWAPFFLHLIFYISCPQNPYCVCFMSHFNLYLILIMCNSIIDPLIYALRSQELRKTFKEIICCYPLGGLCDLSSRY

Melanocortin receptor 3 [4] = target: T1, Melanocortin receptor 3; assay: Agonist activity at EYFP-fused human MC3R expressed in HEK293 cells after 16 to 20 hrs by CRE-driven reporter assay relative to alpha-MSH; procedure, shortened: as §1
Melanocortin receptor 5 [5] = target: T2, Melanocortin receptor 5; assay: Agonist activity at EYFP-fused human MC5R expressed in HEK293 cells after 16 to 20 hrs by CRE-driven reporter assay; procedure, shortened: as §1
Melanocortin receptor 4 [6] = target: T3, Melanocortin receptor 4; assay: Agonist activity at EYFP-fused human MC4R expressed in HEK293 cells after 16 to 20 hrs by CRE-driven reporter assay
Melanocortin receptor 5 [7] = target: T2, Melanocortin receptor 5; assay: Agonist activity at EYFP-fused human MC5R expressed in HEK293 cells at 3000 nM after 16 to 20 hrs by CRE-driven reporter assay relative to alpha-MSH
Procedure, shortened: (§2)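 HEK293 monoclonal lines carrying a single receptor/9×CRE-d2EYFP construct, selected with puromycin and FACS-sorted, kept in low-fluorescence DMEM. Seeded at 50,000 cells/well and treated after 24 h for 16–20 h with 11-point 3-fold dilutions (3.3 μM to […]) in triplicate, vehicle 0.5% v/v DMSO. EYFP imaged with bright-field images, normalized to cell coverage, corrected for unstimulated cells and scaled to α-MSH maximum. Four-parameter fit constrained to minimum 0, at least three independent experiments.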

Melanocortin receptor 3 [8] = target: T1, Melanocortin receptor 3; assay: Agonist activity at EYFP-fused human MC3R expressed in HEK293 cells at 3000 nM after 16 to 20 hrs by CRE-driven reporter assay relative to alpha-MSH; procedure, shortened: as §2
Melanocortin receptor 4 [9] = target: T3, Melanocortin receptor 4; assay: Agonist activity at EYFP-fused human MC4R expressed in HEK293 cells assessed as increase in cAMP accumulation at 3000 nM after 30 mins by luminescent enzymatic complementation based assay relative to alpha-MSH
Procedure, shortened: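 MC4R-expressing HEK293 cells seeded at 50,000/well and switched after 24 h to HBSS with 500 μM IBMX. Ligand was added as 11-point series in triplicate for 30 min. Cells were lysed and incubated with enzyme fragments and substrate at room temperature in the dark for at least 4 h. Luminescence from enzyme complementation was background-corrected and normalized to the α-MSH maximum, with at least three independent experiments.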

Melanocortin receptor 4 [10] = target: T3, Melanocortin receptor 4; assay: Agonist activity at EYFP-fused human MC4R expressed in HEK293 cells at 3000 nM after 16 to 20 hrs by CRE-driven reporter assay relative to alpha-MSH; procedure, shortened: as §2

T1 sequence (P41968 whole entry, the tested form may be a part): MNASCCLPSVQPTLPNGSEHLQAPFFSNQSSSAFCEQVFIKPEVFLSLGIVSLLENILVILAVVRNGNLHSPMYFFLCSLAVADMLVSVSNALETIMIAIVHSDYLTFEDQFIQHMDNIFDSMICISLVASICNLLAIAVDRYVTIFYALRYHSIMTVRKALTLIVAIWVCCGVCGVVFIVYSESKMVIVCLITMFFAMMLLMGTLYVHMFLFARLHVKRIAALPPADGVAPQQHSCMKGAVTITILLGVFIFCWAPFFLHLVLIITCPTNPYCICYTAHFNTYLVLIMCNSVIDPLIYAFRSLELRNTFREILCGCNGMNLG

Compound	EC50 (Melanocortin receptor 3 [1])	Emax (Melanocortin receptor 5 [2])	EC50 (Melanocortin receptor 4 [3])	Emax (Melanocortin receptor 3 [4])	EC50 (Melanocortin receptor 5 [5])	EC50 (Melanocortin receptor 4 [6])	Emax (Melanocortin receptor 5 [7])	Emax (Melanocortin receptor 3 [8])	Emax (Melanocortin receptor 4 [9])	Emax (Melanocortin receptor 4 [10])
CSCC[C@H](NC(=O)[C@@H]1Cc2cn(nn2)C[C@H](NC(=O)[C@H](C)N)C(=O)N[C@@H](Cc2cnc[nH]2)C(=O)N[C@H](Cc2ccccc2)C(=O)N[C@@H](CCCNC(=N)N)C(=O)N[C@@H](Cc2c[nH]c3ccccc23)C(=O)N1)C(=O)O	19.4 nM	123%	2 nM	111%	137 nM	1.4 nM	–	–	–	–
CSCC[C@H](NC(=O)[C@@H]1Cc2cn(nn2)CCC[C@H](N)C(=O)N[C@@H](Cc2cnc[nH]2)C(=O)N[C@H](Cc2ccccc2)C(=O)N[C@@H](CCCNC(=N)N)C(=O)N[C@@H](Cc2c[nH]c3ccccc23)C(=O)N1)C(=O)O	> 3000 nM	–	720 nM	–	> 3000 nM	185 nM	3%	16%	–	–
CC(=O)N[C@@H](CCCNC(=N)N)C(=O)N[C@H]1CSSC[C@@H](C(N)=O)NC(=O)[C@H](Cc2c[nH]c3ccccc23)NC(=O)[C@H](CCCNC(=N)N)NC(=O)[C@@H](Cc2ccccc2)NC(=O)[C@H](Cc2c[nH]cn2)NC(=O)[C@@H](C)NC1=O	–	–	–	–	110 nM	–	–	–	–	–
CSCC[C@H](NC(=O)[C@@H]1Cc2cn(nn2)C[C@H](NC(=O)[C@@H](N)CCCCN)C(=O)N[C@@H](Cc2cnc[nH]2)C(=O)N[C@H](Cc2ccccc2)C(=O)N[C@@H](CCCNC(=N)N)C(=O)N[C@@H](Cc2csc3ccccc23)C(=O)N1)C(=O)O	821 nM	–	63.7 nM	96%	> 3000 nM	7.6 nM	59%	–	–	–
CSCC[C@H](NC(=O)[C@@H]1Cc2cn(nn2)C[C@H](NC(=O)[C@@H](N)CCCCN)C(=O)N[C@@H](Cc2cnc[nH]2)C(=O)N[C@H](C)C(=O)N[C@@H](CCCNC(=N)N)C(=O)N[C@@H](Cc2c[nH]c3ccccc23)C(=O)N1)C(=O)O	> 3000 nM	–	943 nM	–	> 3000 nM	112 nM	8%	33%	–	–
CSCC[C@H](NC(=O)[C@@H]1Cc2cn(nn2)C[C@H](NC(=O)[C@@H](N)CCCCN)C(=O)N[C@@H](Cc2cnc[nH]2)C(=O)N[C@H](Cc2ccccc2)C(=O)N[C@@H](CCCN)C(=O)N[C@@H](Cc2c[nH]c3ccccc23)C(=O)N1)C(=O)O	> 3000 nM	–	730 nM	–	> 3000 nM	318 nM	9%	12%	–	–
CSCC[C@H](NC(=O)[C@@H]1Cc2cn(nn2)C[C@H](NC(=O)[C@@H](N)CCCNC(=N)N)C(=O)N[C@@H](Cc2cnc[nH]2)C(=O)N[C@H](Cc2ccccc2)C(=O)N[C@@H](CCCNC(=N)N)C(=O)N[C@@H](Cc2c[nH]c3ccccc23)C(=O)N1)C(=O)O	291 nM	85%	43.3 nM	102%	752 nM	11.4 nM	–	–	–	–
CSCC[C@H](NC(=O)[C@@H]1Cc2cn(nn2)C[C@H](NC(=O)[C@@H](N)CCCCN)C(=O)N[C@@H](Cc2cnc[nH]2)C(=O)N[C@H](Cc2ccccc2)C(=O)N[C@@H](C)C(=O)N[C@@H](Cc2c[nH]c3ccccc23)C(=O)N1)C(=O)O	> 3000 nM	–	684 nM	–	> 3000 nM	258 nM	5%	10%	–	–
CSCC[C@H](NC(=O)[C@@H]1Cc2cn(nn2)C[C@H](NC(=O)[C@@H](N)CCCCN)C(=O)N[C@@H](C)C(=O)N[C@H](Cc2ccccc2)C(=O)N[C@@H](CCCNC(=N)N)C(=O)N[C@@H](Cc2c[nH]c3ccccc23)C(=O)N1)C(=O)O	633 nM	130%	28.8 nM	104%	375 nM	2.8 nM	–	–	–	–
CSCC[C@H](NC(=O)[C@@H]1Cc2cn(nn2)C[C@H](NC(=O)[C@@H](N)CCCCN)C(=O)N[C@@H](Cc2cnc[nH]2)C(=O)N[C@@H](Cc2ccccc2)C(=O)N[C@@H](CCCNC(=N)N)C(=O)N[C@@H](Cc2c[nH]c3ccccc23)C(=O)N1)C(=O)O	> 3000 nM	–	792 nM	–	> 3000 nM	678 nM	1%	32%	–	–
C[C@H](NC(=O)[C@@H]1Cc2cn(nn2)C[C@H](NC(=O)[C@@H](N)CCCCN)C(=O)N[C@@H](Cc2cnc[nH]2)C(=O)N[C@H](Cc2ccccc2)C(=O)N[C@@H](CCCNC(=N)N)C(=O)N[C@@H](Cc2c[nH]c3ccccc23)C(=O)N1)C(=O)O	162 nM	126%	17.9 nM	107%	635 nM	2.3 nM	–	–	–	–
CC[C@@H](C)[C@H]1NC(=O)[C@H](Cc2cnc[nH]2)NC(=O)[C@@H](NC(=O)[C@@H](N)CCCCN)Cn2cc(nn2)C[C@@H](C(=O)N[C@@H](CCSC)C(=O)O)NC(=O)[C@H](Cc2c[nH]c3ccccc23)NC(=O)[C@H](CCCNC(=N)N)NC1=O	> 3000 nM	–	> 3000 nM	–	> 3000 nM	> 3000 nM	0%	0%	13%	42%
CSCC[C@H](NC(=O)[C@@H]1Cc2cn(nn2)C[C@H](NC(=O)[C@@H](N)CCCCN)C(=O)N[C@@H](Cc2cnc[nH]2)C(=O)N[C@H](Cc2ccccc2)C(=O)N[C@@H](CCCNC(=N)N)C(=O)N[C@@H](C)C(=O)N1)C(=O)O	1910 to 3000 nM	–	> 3000 nM	–	809 to 3000 nM	> 3000 nM	18%	17%	16%	19%
CSCC[C@H](NC(=O)[C@@H]1Cc2cn(nn2)[C@@H](CCCNC(=N)N)C(=O)N[C@@H](Cc2cnc[nH]2)C(=O)N[C@H](Cc2ccccc2)C(=O)N[C@@H](CCCNC(=N)N)C(=O)N[C@@H](Cc2c[nH]c3ccccc23)C(=O)N1)C(=O)O	160 nM	106%	9.6 nM	112%	916 nM	3.2 nM	–	–	–	–
CSCC[C@H](NC(=O)[C@@H]1Cc2cn(nn2)C[C@H](NC(=O)[C@@H](N)CCCCN)C(=O)N[C@@H](Cc2c[nH]c3ccccc23)C(=O)N[C@H](Cc2ccccc2)C(=O)N[C@@H](CCCNC(=N)N)C(=O)N[C@@H](Cc2cnc[nH]2)C(=O)N1)C(=O)O	> 3000 nM	–	> 3000 nM	–	> 3000 nM	> 3000 nM	0%	0%	28%	48%
CSCC[C@H](NC(=O)[C@@H]1Cc2cn(nn2)C[C@H](NC(=O)[C@@H](N)CCCCN)C(=O)N[C@@H](Cc2cnc[nH]2)C(=O)N[C@H](Cc2ccccc2)C(=O)N[C@@H](CCCCN)C(=O)N[C@@H](Cc2c[nH]c3ccccc23)C(=O)N1)C(=O)O	> 3000 nM	–	124 nM	–	> 3000 nM	12.7 nM	13%	40%	–	–
